The nature of data set [1]: Compound was evaluated for the half life. It counts as ADME. In short, it runs like this:
(§1)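 Porcine liver esterase (PLE), about 1 unit/mL, incubated with the model prodrug in 0.05 M phosphate buffer at pH 7.4 and 37 ± 0.5 °C. Amine release was followed by UV. The pseudo-first-order rate constant (kobs, min⁻¹) and the half-life (min) are reported.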

The species entered for another data set is Sus scrofa. In words: Pseudo first order rate constant to release model amine drug after esterase catalyzed hydrolysis at an enzyme concentration of 1 unit/mL. In short, it runs like this: as §1

As a reminder, the half-life is the time in which the quantity being followed falls by half. Read a high half-life as slow decline. As for `CC(=O)Oc1ccccc1/C=C\C(=O)N(C)Cc1ccccc1`, in data set [1], the half-life is 32.5 min. The compound also displayed a K obs x10e2 in the data set filed under Sus scrofa of 2.13 min⁻¹.

`CC(=O)Oc1c(C)ccc(C)c1/C=C\C(=O)N(C)Cc1ccccc1` displayed a half-life in data set [1] of 4.8 min. The K obs x10e2 in the data set listed under Sus scrofa is 14.4 min⁻¹.

With `CCN(CC)C(=O)/C=C\c1c(C)cc(C)cc1OC(C)=O`, the half-life in data set [1] was 18.8 min. The same compound returned a K obs x10e2 in the data set listed under Sus scrofa of 3.7 min⁻¹.

In data set [1], `CCN(CC)C(=O)/C=C\c1ccccc1OC(C)=O` displayed a half-life of 188 min. Moreover, in the data set listed under Sus scrofa, the K obs x10e2 came to 0.37 min⁻¹.

In data set [1], `CCN(CC)C(=O)/C=C\c1c(C)ccc(C)c1OC(C)=O` came in with a half-life of 11.4 min. The compound further gave a K obs x10e2 in the data set filed under Sus scrofa of 6.1 min⁻¹.

In data set [1], `CC(=O)Oc1cc(C)cc(C)c1/C=C\C(=O)N(C)Cc1ccccc1` had a half-life of 6.3 min. In the data set filed under Sus scrofa, this compound returned a K obs x10e2 of 11 min⁻¹.
